In ChEMBL document CHEMBL1123751, “Synthesis and biological activity of unsaturated carboacyclic purine nucleoside analogues” (J Med Chem, 1987) one finds Virus rating, ID90 and MIC50 data, which are given here for five compounds.

In assay [1] the test system is Human alphaherpesvirus 2. Kind of assay: Virus rating is measurement of degree of inhibition of virus-induced cytopathogenic effects and the degree of cytotoxicity produced by the test compound for Herpes simplex virus (HSV) -2. The format is functional. A digest of the protocol: (§1)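 Virus rating as defined by Southern Research Institute: a selective antiviral score that combines the degree of inhibition of virus-induced cytopathogenic effect with the degree of cytotoxicity from the test compound, determined by a modification of a published method.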
In general terms: Damage to the host cells serves as the signal in cytopathic effect assays.

Assay [2] deals with Vero. The assay can be described thus: Inhibition effect was determined against Herpes simplex virus (HSV) -1 in vero cell monolayer culture. Type of assay: functional, Chlorocebus sabaeus.
Assay [3] has as its system Vero. The assay can be described thus: Minimum inhibitory concentration of cytopathogenic-induced effect was determined against Herpes simplex virus (HSV) -2 in vero cell monolayer culture. The following applies: Chlorocebus sabaeus. The format is functional.
Assay [4] can be described thus: Virus rating is measurement of degree of inhibition of virus-induced cytopathogenic effects and the degree of cytotoxicity produced by the test compound for influenza type A2. Type of assay: functional.
The subject of assay [5] is Human alphaherpesvirus 2. Kind of assay: Evaluated virus rating for Herpes simplex virus (HSV) -2. Type of assay: functional. A digest of the protocol: as §1
Assay [6] relates to Vero. The assay can be described thus: Inhibition of cytopathogenic effect was determined against Herpes simplex virus (HSV) -2 in vero cell monolayer culture. The format is functional. The settings on record: Chlorocebus sabaeus.

Structures are written as SMILES. Converted amounts (≈) assume the structure as drawn.

In the assay on Human alphaherpesvirus 2 [1], `Nc1nc(O)c2ncn(CC=C(CO)CO)c2n1` returned a Virus rating of 1.5. Besides, in the assay with Vero [2], the ID90 was determined as 25 µM. Also, in the assay on Vero [3], the MIC50 was 65.6 µg/mL (≈ 261 µM).

On to `Nc1ncnc2c1ncn2CC=C(CO)CO`, for which the figures for the Virus rating (in assay [4]; in the assay on Human alphaherpesvirus 2 [5]) were 0.3 and 0.6, respectively. In the assay on Vero [6], this compound displayed an MIC50 of 939 µg/mL (≈ 3990 µM).

Compound `Nc1nc2c(ncn2COCCO)c(=O)[nH]1` [ACYCLOVIR] registered a Virus rating with Human alphaherpesvirus 2 [1] of 5.1. Further, the MIC50 in the assay with Vero [6] was 4.3 µg/mL (≈ 19.1 µM).

`NC(=O)c1ncn([C@@H]2O[C@H](CO)[C@@H](O)[C@H]2O)n1` [RIBAVIRIN] yielded a Virus rating in assay [4] of 2.8.

Consider `Nc1ncnc2c1ncn2[C@@H]1O[C@H](CO)[C@@H](O)[C@@H]1O` [VIDARABINE], for which the Virus rating in the assay on Human alphaherpesvirus 2 [1] was determined as 1.2. The same compound came in with an MIC50 in the assay on Vero [6] of 26.8 µg/mL (≈ 100 µM).
